Legend:
EOL-1 and MM1.S cells [1] = test: Colony formation assay; format: cell-based, human; conditions: 2.5 μM
Outline: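 20,000 cells per well were plated in triplicate. Medium containing compound or vehicle was replaced every four days. After 4 weeks, wells were stained with 100 μg/mL iodonitrotetrazolium chloride, and colonies were counted after overnight incubation.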

cancer cells = conditions: ref Bottcher et al., 2019; cited from earlier work
[2] = test system: EOL-1, RS4;11 and MM1.S cells; test: Cell growth inhibition assay; format: cell-based, human; conditions: for EC50: Homo sapiens, 192 h, read-out: EC50 (growth inhibition)
Outline: (§1)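 Cells were kept in RPMI 1640 with 10% FBS and 1% penicillin/streptomycin. 0.5 million cells per well were seeded in triplicate and treated with various final compound concentrations, with compound-containing medium renewed every two days. Cultures were diluted to stay below 1×10^6/mL and counted automatically every two days. EC50 came from nonlinear regression over at least three experiments, given as mean ± SD.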

NSD3S = target: T1, NSD3S (Homo sapiens, UniProt Q9BZ95); test: Immunoblotting for NSD3S in 293FT cells; format: cell-based; conditions: 48-hour treatment; for NSD3 degradation (immunoblot): 293FT cells, indicated concentrations
T1 sequence (Q9BZ95 1-645 isoform Q9BZ95-3): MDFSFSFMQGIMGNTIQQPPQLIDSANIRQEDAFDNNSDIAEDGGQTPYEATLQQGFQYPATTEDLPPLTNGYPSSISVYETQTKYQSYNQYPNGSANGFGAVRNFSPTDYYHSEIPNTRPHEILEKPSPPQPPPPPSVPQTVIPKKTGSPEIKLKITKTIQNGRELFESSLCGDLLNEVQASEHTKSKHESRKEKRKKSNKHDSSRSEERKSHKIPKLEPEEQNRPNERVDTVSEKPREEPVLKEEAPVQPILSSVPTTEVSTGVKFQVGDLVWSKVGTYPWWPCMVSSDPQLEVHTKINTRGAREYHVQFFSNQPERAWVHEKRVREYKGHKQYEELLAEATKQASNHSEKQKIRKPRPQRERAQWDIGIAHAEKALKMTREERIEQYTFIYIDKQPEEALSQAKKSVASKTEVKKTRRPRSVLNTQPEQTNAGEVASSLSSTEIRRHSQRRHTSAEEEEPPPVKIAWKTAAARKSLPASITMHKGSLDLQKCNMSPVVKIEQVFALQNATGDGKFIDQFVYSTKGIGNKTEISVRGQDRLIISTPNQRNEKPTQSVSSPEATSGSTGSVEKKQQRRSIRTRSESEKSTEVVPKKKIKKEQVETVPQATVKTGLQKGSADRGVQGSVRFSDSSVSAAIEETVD
Outline: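 293FT cells were grown in DMEM with 10% FBS and 1% penicillin/streptomycin. NSD3 was detected by western blot with rabbit anti-NSD3 antibody, using rabbit anti-GAPDH as loading control and HRP-linked secondary antibodies.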

cMyc [3] = test: cMyc ubiquitination assay in EOL-1 cells; format: cell-based, human; conditions: 2.5 μM, 48-hour treatment
Outline: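 Lysates were heat-denatured 5 min at 95°C, diluted with EBC, sonicated and cleared. Immunoprecipitation with antibody ran overnight at 4°C, then protein A/G magnetic beads for 3 h at 4°C. Blots were probed with mouse anti-ubiquitin.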

NSD3 [4] = target: T2, NSD3 (Homo sapiens, UniProt Q9BZ95); test: Ubiquitination assay of Flag-tagged NSD3S in 293FT cells; format: cell-based; conditions: 293FT cells expressing Flag-tagged NSD3S, 48-hour treatment
T2 sequence (Q9BZ95 1-645 isoform Q9BZ95-3): T1 sequence (Q9BZ95 1-645 isoform Q9BZ95-3)

K562 cells = test: Cell growth inhibition assay in K562 cells; format: cell-based, human; conditions: 2.5 μM, ten days
Outline: as §1

NSD3 [5] = target: T2, NSD3; test: Immunoblotting for NSD3 degradation in hematological cancer cells; format: cell-based
[6] = test system: CBLB, IFITM1, SELL and MAP7; test: RT-qPCR and western blots of NSD3-upregulated gene targets; format: cell-based, human; conditions: EOL-1 or MM1.S cells, 2.5 μM, 48 hours, compared to BI-9321 and MS9715N
Outline: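 For mRNA, RT-qPCR relative expression was calculated by the 2−ΔΔCT method and normalized to the mean of beta-actin. For protein, western blots used rabbit anti-CBLB and rabbit anti-IFITM1 antibodies with rabbit anti-GAPDH as loading control. Cells were grown in RPMI 1640 with 10% FBS.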

EOL-1 cells = test: Mass spectrometry-based global proteomic profiling; format: cell-based, human; conditions: 2.5 μM, 30 hours, more than 5,000 proteins detected
EOL-1 and MM1.S cells [7] = test: Apoptosis induction; format: cell-based, human; conditions: 2.5 μM, four-day treatment
Outline: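 EOL-1 and MM1.S cells were grown in RPMI 1640 with 10% FBS and 1% penicillin/streptomycin. Lines were authenticated by genetic fingerprinting and screened monthly for mycoplasma. Apoptosis was assessed by western blot with rabbit anti-cleaved caspase-3 and anti-cleaved caspase-7 antibodies, detected with an HRP-linked anti-rabbit IgG secondary.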

cMyc [8] = test: Immunoblotting for cMyc protein levels; format: cell-based, human
Outline: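 cMyc was detected by western blot with rabbit anti-cMyc antibody, using rabbit anti-GAPDH as loading control. VHL status was checked with mouse anti-VHL. VHL was knocked out by CRISPR/Cas9 and compared with WT cells. EOL-1 and MM1.S cells were grown in RPMI 1640 and 293FT cells in DMEM, each with 10% FBS and 1% penicillin/streptomycin.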

NSD3 PWWP1 domain = target: T3, NSD3 PWWP1 domain (Homo sapiens, UniProt Q9BZ95); test: Isothermal titration calorimetry; format: binding
T3 sequence (Q9BZ95 247-402): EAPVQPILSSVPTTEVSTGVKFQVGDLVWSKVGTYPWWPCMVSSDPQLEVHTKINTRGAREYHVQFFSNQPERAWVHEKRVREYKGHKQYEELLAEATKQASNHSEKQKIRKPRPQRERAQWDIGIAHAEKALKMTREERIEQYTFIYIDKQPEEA

Compound: Cc1cc(CN)cc(C)c1-c1ncn(C)c1-c1ccnc2cc(F)ccc12 [BI-9321, reference compound]
- colony-forming capabilities (EOL-1 and MM1.S cells [1]): little or no effect
- killing of cancer cells (cancer cells): does not lead to effective killing of cancer cells
- EC50 [2]: > 10 µM

Compound: Cc1cc(CNCCCC(=O)NCCOCCOCCNc2cccc3c2C(=O)N(C2CCC(=O)NC2=O)C3=O)cc(C)c1-c1ncn(C)c1-c1ccnc2cc(F)ccc12 (stereo not drawn) [Compound 1, N-(2-(2-(2-((2-(2,6-dioxopiperidin-3-yl)-1,3-dioxoisoindolin-4-yl)amino)ethoxy)ethoxy)ethyl)-4-((4-(5-(7-fluoroquinolin-4-yl)-1-methyl-1H-imidazol-4-yl)-3,5-dimethylbenzyl)amino) butanamide]
- NSD3 degradation (immunoblot) (NSD3S): failed to degrade NSD3

Compound: Cc1cc(CNCCCC(=O)NCCCCCNc2cccc3c2C(=O)N(C2CCC(=O)NC2=O)C3=O)cc(C)c1-c1ncn(C)c1-c1ccnc2cc(F)ccc12 (stereo not drawn) [Compound 2, N-(5-((2-(2,6-dioxopiperidin-3-yl)-1,3-dioxoisoindolin-4-yl)amino)pentyl)-4-((4-(5-(7-fluoroquinolin-4-yl)-1-methyl-1H-imidazol-4-yl)-3,5-dimethylbenzyl)amino)butanamide]
- NSD3 degradation (immunoblot) (NSD3S): failed to degrade NSD3

Compound: Cc1cc(CNCCCC(=O)NCCCCCCCCC(=O)N[C@H](C(=O)N2C[C@H](O)C[C@H]2C(=O)NCc2ccc(-c3scnc3C)cc2)C(C)(C)C)cc(C)c1-c1ncn(C)c1-c1ccnc2cc(F)ccc12 [Compound 5, (2S,4R)-1-((S)-2-(9-(4-((4-(5-(7-fluoroquinolin-4-yl)-1-methyl-1H-imidazol-4-yl)-3,5-dimethylbenzyl)amino)butanamido)nonanamido)-3,3-dimethylbutanoyl)-4-hydroxy-N-(4-(4-methylthiazol-5-yl)benzyl)pyrrolidine-2-carboxamide]
- NSD3 degradation (immunoblot) (NSD3S): clearly induced NSD3 degradation at 10–40 μM

Compound: Cc1cc(CNCCCC(=O)NCCCCNC(=O)C[C@H](NC(=O)[C@@H]2C[C@@H](O)CN2C(=O)[C@@H](NC(=O)C2(F)CC2)C(C)(C)C)c2ccc(-c3scnc3C)cc2)cc(C)c1-c1ncn(C)c1-c1ccnc2cc(F)ccc12 [Compound 6, (2S,4R)-1-((S)-2-(1-fluorocyclopropane-1-carboxamido)-3,3-dimethylbutanoyl)-N-((S)-3-((4-(4-((4-(5-(7-fluoroquinolin-4-yl)-1-methyl-1H-imidazol-4-yl)-3,5-dimethylbenzyl)amino)butanamido)butyl)amino)-1-(4-(4-methylthiazol-5-yl)phenyl)-3-oxopropyl)-4-hydroxypyrrolidine-2-carboxamide]
- NSD3 degradation (immunoblot) (NSD3S): did not lead to effective degradation of NSD3

Compound: Cc1cc(CNCCCC(=O)NCCCCCCCCC(=O)N[C@H](C(=O)N2C[C@H](O)C[C@H]2C(=O)N[C@@H](C)c2ccc(-c3scnc3C)cc2)C(C)(C)C)cc(C)c1-c1ncn(C)c1-c1ccnc2cc(F)ccc12 [MS9715, (2S,4R)-1-((S)-2-(9-(4-((4-(5-(7-fluoroquinolin-4-yl)-1-methyl-1H-imidazol-4-yl)-3,5-dimethylbenzyl)amino)butanamido)nonanamido)-3,3-dimethylbutanoyl)-4-hydroxy-N-((S)-1-(4-(4-methylthiazol-5-yl)phenyl)ethyl)pyrrolidine-2-carboxamide]
- colony-forming capabilities (EOL-1 and MM1.S cells [1]): drastically decreased colony-forming capabilities
- NSD3 degradation in VHL knockout cells (NSD3S; 293FT cells with CRISPR/Cas9-mediated KO of VHL vs WT): abrogated the MS9715-mediated NSD3 degradation
- ubiquitination of cellular cMyc (cMyc [3]): significantly enhanced
- ubiquitination of cellular NSD3 (NSD3 [4]): induced ubiquitination of cellular NSD3 in a concentration-dependent manner
- growth inhibitory activity (K562 cells): little growth inhibitory effect
- concentration-dependent depletion of cellular NSD3S (NSD3 [5]; EOL-1, MM1.S and MOLM13 cells, 48-hour treatment): concentration-dependent depletion of cellular NSD3S
- depletion of NSD3S and NSD3L isoforms (NSD3 [5]; EOL-1 and MM1.S cells): led to depletion of both NSD3S and NSD3L isoforms
- time-dependent NSD3S degradation (NSD3 [5]; EOL-1 and MM1.S cells, 2.5 μM): significant degradation occurring at as early as 24 hours
- Dmax (NSD3 [5]; MOLM-13, read-out: maximum degradation (Dmax)): > 80%
- DC50 (NSD3 [5]; read-out: half-maximal degradation concentration (DC50), MOLM13 cells, 48-hour treatment, mean ± SD from three independent experiments): 4.9 ± 0.4 µM
- suppression of expression of CBLB, IFITM1, SELL and MAP7 [6]: superior effect
- proteome-wide selectivity (significantly downregulated proteins) (EOL-1 cells): NSD3 was the only protein showing significant downregulation
- induction of apoptosis (EOL-1 and MM1.S cells [7]): induced a prominent increase of apoptosis
- protein levels of cMyc (cMyc [8]; EOL-1 and MM1.S cells, 2.5 μM, 48 hours): significant decrease in the protein levels of cMyc
- cMyc depletion in VHL-deficient cells (cMyc [8]; VHL-deficient EOL-1 and 293FT cells relative to WT, 48-hour treatment): almost completely diminished
- growth inhibitory activity ([2]; 2.5 μM, ten days, EOL-1, MM1.S and RS4;11 cells): effectively inhibited the growth
- EC50 [2]: 2 to 4 µM

Compound: Cc1cc(CNCCCC(=O)NCCCCCCCCC(=O)N[C@H](C(=O)N2C[C@@H](O)C[C@@H]2C(=O)N[C@@H](C)c2ccc(-c3scnc3C)cc2)C(C)(C)C)cc(C)c1-c1ncn(C)c1-c1ccnc2cc(F)ccc12 [MS9715N, (2R,4S)-1-((S)-2-(9-(4-((4-(5-(7-fluoroquinolin-4-yl)-1-methyl-1H-imidazol-4-yl)-3,5-dimethylbenzyl)amino)butanamido)nonanamido)-3,3-dimethylbutanoyl)-4-hydroxy-N-((S)-1-(4-(4-methylthiazol-5-yl)phenyl)ethyl)pyrrolidine-2-carboxamide]
- colony-forming capabilities (EOL-1 and MM1.S cells [1]): little or no effect
- Kd (NSD3 PWWP1 domain): 1.62 ± 0.33 µM
- EC50 [2]: > 10 µM

Source: article PMC8882712 (Cell chemical biology, 2021)
